Assays:
[1] = Partition coefficient value between phosphate buffer (0.1 M, pH 7.4) and octanol at room temperature; type: physicochemical; conditions: octanol/water
Outline: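 Shake-flask method: compound dissolved in 0.1 M phosphate buffer pH 7.4, stirred 1 h at room temperature with an equal volume of octanol. Aqueous-phase nucleoside concentration measured spectrophotometrically.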

[2] = In vitro radiosensitizing activity against Chinese Hamster cells at a conc of 1.0 mM measured as sensitizer enhancement ratio; type: functional, Cricetulus griseus
Outline: (§1)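 V-79 Chinese hamster asynchronous monolayers from exponential cultures, plated in sealed containers and made hypoxic by flushing with 95% N2/5% CO2 for 1 h at 37 °C with compound present; total drug exposure 2 h. Cobalt-60 irradiation at ~230 rad/min, 400–2700 rad. Colonies counted after 6 days at 37 °C. SER = D0 hypoxic control / D0 hypoxic drug-treated; averaged over at least two experiment sets.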

[3] = In vitro radiosensitizing activity against Chinese Hamster cells at a conc of 0.5 mM measured as sensitizer enhancement ratio; type: functional, Cricetulus griseus; outline: as §1
[4] = In vitro radiosensitizing activity against Chinese Hamster cells at a conc of 0.05 mM measured as sensitizer enhancement ratio; type: functional, Cricetulus griseus; outline: as §1
[5] = In vitro radiosensitizing activity against Chinese Hamster cells at a conc of 0.1 mM measured as sensitizer enhancement ratio
[6] = In vitro radiosensitizing activity against Chinese Hamster cells at a conc of 1 mM measured as sensitizer enhancement ratio; type: functional, Cricetulus griseus; outline: as §1

PC [1]	SMILES	SER [3]	other results
0.07	O=[N+]([O-])c1nccn1[C@@H]1O[C@H](CO)[C@@H](O)[C@@H]1O		SER [2]: 1.8
0.24	O=[N+]([O-])c1nccn1[C@H]1C=COC(CO)C1O (some centres not stated)		SER [2]: 1.7
0.11	O=[N+]([O-])c1nccn1[C@H]1O[C@H](CO)[C@@H](O)[C@@H]1O		SER [6]: 1.6
0.43	COCC(O)Cn1ccnc1[N+](=O)[O-] (configuration not stated) [MISONIDAZOLE]		SER [6]: 1.9

Continued, compound first:

SMILES	PC [1]	SER [3]	other results
O=[N+]([O-])c1nccn1[C@H]1C=C[C@H](O)[C@@H](CO)O1	0.22		SER [2]: 2
CC(=O)OC[C@H]1O[C@H](n2ccnc2[N+](=O)[O-])C=C[C@@H]1OC(C)=O		1.9	
O=C(OC[C@H]1O[C@H](n2ccnc2[N+](=O)[O-])[C@H](OC(=O)c2ccccc2)[C@@H]1OC(=O)c1ccccc1)c1ccccc1			SER [4]: 1
O=[N+]([O-])c1nccn1[C@@H]1C=C[C@H](O)[C@@H](CO)O1	0.22	2	
CC(=O)OC[C@H]1O[C@@H](n2ccnc2[N+](=O)[O-])C=C[C@@H]1OC(C)=O		1.6	
O=C(OC[C@H]1O[C@@H](n2ccnc2[N+](=O)[O-])[C@H](OC(=O)c2ccccc2)[C@@H]1OC(=O)c1ccccc1)c1ccccc1			SER [5]: 1.1
CC(=O)OCC1OC=CC(n2ccnc2[N+](=O)[O-])C1OC(C)=O (configuration not stated)		1.8	

From ChEMBL document CHEMBL1122500, “Potential radiosensitizing agents. 6. 2-Nitroimidazole nucleosides: arabinofuranosyl and hexopyranosyl analogues” (J Med Chem, 1983)
